In ChEMBL document CHEMBL3286335, “Synthesis of 2,3,6-trideoxy sugar triazole hybrids as potential new broad spectrum antimicrobial agents” (Eur J Med Chem, 2014):
In brackets after ≈: the same amount, converted by molar mass.

How the values were obtained:
Type in all cases: functional
Staphylococcus aureus [1] = test: Antimicrobial activity against Staphylococcus aureus ATCC 25923 after 24 hrs by microbroth dilution method; settings: ATCC 25923, 24 h
In short: (§1)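 Broth microdilution per NCCLS guidelines. Bacteria in Mueller-Hinton broth; fungi in MOPS-buffered RPMI 1640. Test compounds at 50-0.36 µg/mL, standard drugs over 32-0.0018 µg/mL. Inoculum 1-5 × 10^3 cells/mL, 35 °C in a moist chamber. A492 read at 24 h for bacteria, 48 h for C. albicans, 72 h for A. fumigatus, C. neoformans and S. schenckii, 96 h for T. mentagrophytes. MIC taken as 90% growth inhibition relative to growth control.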

Sporothrix schenckii = test: Antimicrobial activity against Sporothrix schenckii after 72 hrs by microbroth dilution method; in short: as §1
Staphylococcus aureus [2] = test: Antimicrobial activity against methicillin-resistant Staphylococcus aureus after 24 hrs by microbroth dilution method
In short: (§2)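 Microbroth dilution in Mueller Hinton broth, following NCCLS guidelines. Test compounds were run at 50-0.36 µg/mL against an initial inoculum of 1-5 × 10^3 cells/mL. Plates were incubated in a moist chamber at 35 °C, and absorbance at 492 nm was read after 24 h. MIC was taken as 90% growth inhibition relative to the growth control.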

[3] = system: Trichophyton mentagrophytes; test: Antimicrobial activity against Trichophyton mentagrophytes after 96 hrs by microbroth dilution method; in short: as §1
Pseudomonas aeruginosa = test: Antimicrobial activity against Pseudomonas aeruginosa ATCC BAA-427 after 24 hrs by microbroth dilution method; settings: ATCC BAA-427, 24 h; in short: as §1
Klebsiella pneumoniae = test: Antimicrobial activity against Klebsiella pneumoniae ATCC 27736 after 24 hrs by microbroth dilution method; settings: ATCC 27736, 24 h; in short: as §1
Candida albicans = test: Antimicrobial activity against Candida albicans after 48 hrs by microbroth dilution method; in short: as §1
Staphylococcus aureus [4] = test: Antimicrobial activity against vancomycin-resistant Staphylococcus aureus after 24 hrs by microbroth dilution method; in short: as §2
Aspergillus fumigatus = test: Antimicrobial activity against Aspergillus fumigatus after 72 hrs by microbroth dilution method; in short: as §1
Cryptococcus neoformans = test: Antimicrobial activity against Cryptococcus neoformans after 72 hrs by microbroth dilution method; in short: as §1
Escherichia coli = test: Antimicrobial activity against Escherichia coli ATCC 9637 after 24 hrs by microbroth dilution method; settings: ATCC 9637, 24 h; in short: as §1

| Structure (SMILES) | MIC (Staphylococcus aureus [1]) | MIC (Sporothrix schenckii) | MIC (Staphylococcus aureus [2]) | MIC [3] | MIC (Pseudomonas aeruginosa) | MIC (Klebsiella pneumoniae) | MIC (Candida albicans) | MIC (Staphylococcus aureus [4]) | MIC (Aspergillus fumigatus) | MIC (Cryptococcus neoformans) | MIC (Escherichia coli) |
| --- | --- | --- | --- | --- | --- | --- | --- | --- | --- | --- | --- |
| CCCCCCCCc1cn(C[C@H]2O[C@H](OCCC(C)C)C=C[C@@H]2O)nn1 | > 50 µg/mL | > 50 µg/mL | > 50 µg/mL | 50 µg/mL (≈ 132 µM) | > 50 µg/mL | > 50 µg/mL | > 50 µg/mL | > 50 µg/mL | > 50 µg/mL | 25 µg/mL (≈ 65.9 µM) | > 50 µg/mL |
| CC(C)CO[C@@H]1C=CC(=O)[C@@H](Cn2cc(CCCCl)nn2)O1 | 12.5 µg/mL (≈ 38.1 µM) | 50 µg/mL (≈ 153 µM) | > 50 µg/mL | > 50 µg/mL | > 50 µg/mL | 50 µg/mL (≈ 153 µM) | 50 µg/mL (≈ 153 µM) | > 50 µg/mL | > 50 µg/mL | > 50 µg/mL | > 50 µg/mL |
| CC(C)CCO[C@@H]1C=CC(=O)[C@@H](Cn2cc(CCCC=O)nn2)O1 | > 50 µg/mL | 12.5 µg/mL (≈ 37.3 µM) | > 50 µg/mL | 25 µg/mL (≈ 74.5 µM) | > 50 µg/mL | 50 µg/mL (≈ 149 µM) | > 50 µg/mL | > 50 µg/mL | > 50 µg/mL | > 50 µg/mL | > 50 µg/mL |
| CC(C)CCO[C@@H]1C=CC(=O)[C@@H](Cn2cc(CCCCOC(=O)C(C)(C)C)nn2)O1 | 12.5 µg/mL (≈ 29.7 µM) | 12.5 µg/mL (≈ 29.7 µM) | > 50 µg/mL | 25 µg/mL (≈ 59.3 µM) | 50 µg/mL (≈ 119 µM) | 12.5 µg/mL (≈ 29.7 µM) | > 50 µg/mL | > 50 µg/mL | 25 µg/mL (≈ 59.3 µM) | 50 µg/mL (≈ 119 µM) | 50 µg/mL (≈ 119 µM) |
| CC(C)CCO[C@@H]1C=CC(=O)[C@@H](Cn2cc(CCBr)nn2)O1 | 12.5 µg/mL (≈ 33.6 µM) | 25 µg/mL (≈ 67.2 µM) | > 50 µg/mL | 6.25 µg/mL (≈ 16.8 µM) | > 50 µg/mL | 50 µg/mL (≈ 134 µM) | 12.5 µg/mL (≈ 33.6 µM) | > 50 µg/mL | 50 µg/mL (≈ 134 µM) | 12.5 µg/mL (≈ 33.6 µM) | > 50 µg/mL |
| CC1(C)S[C@@H]2[C@H](NC(=O)[C@H](N)c3ccccc3)C(=O)N2[C@H]1C(=O)O [AMPICILLIN] | 12.5 µg/mL (≈ 35.8 µM) | – | 0.78 µg/mL (≈ 2.23 µM) | – | > 50 µg/mL | 12.5 µg/mL (≈ 35.8 µM) | – | 0.78 µg/mL (≈ 2.23 µM) | – | – | 50 µg/mL (≈ 143 µM) |
| O=C(O)c1cn(C2CC2)c2cc(N3CCNCC3)c(F)cc2c1=O [CIPROFLOXACIN] | 0.09 µg/mL (≈ 0.272 µM) | – | 0.38 µg/mL (≈ 1.15 µM) | – | 0.09 µg/mL (≈ 0.272 µM) | 0.01 µg/mL (≈ 0.0302 µM) | – | 0.38 µg/mL (≈ 1.15 µM) | – | – | – |
| Clc1ccccc1C(c1ccccc1)(c1ccccc1)n1ccnc1 [CLOTRIMAZOLE] | – | 4 µg/mL (≈ 11.6 µM) | – | 2 µg/mL (≈ 5.8 µM) | – | – | 0.25 µg/mL (≈ 0.725 µM) | – | 8 µg/mL (≈ 23.2 µM) | 0.25 µg/mL (≈ 0.725 µM) | – |
| OC(Cn1cncn1)(Cn1cncn1)c1ccc(F)cc1F [FLUCONAZOLE] | – | 4 µg/mL (≈ 13.1 µM) | – | 16 µg/mL (≈ 52.2 µM) | – | – | 1 µg/mL (≈ 3.27 µM) | – | > 32 µg/mL | 2 µg/mL (≈ 6.53 µM) | – |
| Nc1nc(=O)[nH]cc1F [FLUCYTOSINE] | – | > 32 µg/mL | – | > 32 µg/mL | – | – | 0.25 µg/mL (≈ 1.94 µM) | – | > 32 µg/mL | 0.13 µg/mL (≈ 1.01 µM) | – |
| CN[C@@H]1[C@@H](O)[C@@H](O[C@@H]2[C@@H](O)[C@H](O[C@H]3O[C@H]([C@@H](C)NC)CC[C@H]3N)[C@@H](N)C[C@H]2N)OC[C@]1(C)O [GENTAMICIN C1] | 0.39 µg/mL (≈ 0.817 µM) | – | 1.56 µg/mL (≈ 3.27 µM) | – | 0.39 µg/mL (≈ 0.817 µM) | 1.56 µg/mL (≈ 3.27 µM) | – | 1.56 µg/mL (≈ 3.27 µM) | – | – | 1.56 µg/mL (≈ 3.27 µM) |
| COc1cccc(OC)c1C(=O)N[C@@H]1C(=O)N2[C@@H]1SC(C)(C)[C@@H]2C(=O)O [METHICILLIN] | 0.04 µg/mL (≈ 0.105 µM) | – | – | – | > 50 µg/mL | 6.25 µg/mL (≈ 16.4 µM) | – | – | – | – | 50 µg/mL (≈ 131 µM) |
| Clc1ccc(COC(Cn2ccnc2)c2ccc(Cl)cc2Cl)c(Cl)c1 (stereo not given) [MICONAZOLE] | – | 3.12 µg/mL (≈ 7.5 µM) | – | 0.78 µg/mL (≈ 1.87 µM) | – | – | 25 µg/mL (≈ 60.1 µM) | – | 12.5 µg/mL (≈ 30 µM) | 12.5 µg/mL (≈ 30 µM) | – |
| CN[C@H](CC(C)C)C(=O)N[C@H]1C(=O)N[C@@H](CC(N)=O)C(=O)N[C@H]2C(=O)N[C@H]3C(=O)N[C@H](C(=O)N[C@H](C(=O)O)c4cc(O)cc(O)c4-c4cc3ccc4O)[C@H](O)c3ccc(c(Cl)c3)Oc3cc2cc(c3O[C@@H]2O[C@H](CO)[C@@H](O)[C@H](O)[C@H]2O[C@H]2C[C@](C)(N)[C@H](O)[C@H](C)O2)Oc2ccc(cc2Cl)[C@H]1O [VANCOMYCIN] | 12.5 µg/mL (≈ 8.63 µM) | – | – | – | > 50 µg/mL | 12.5 µg/mL (≈ 8.63 µM) | – | – | – | – | 12.5 µg/mL (≈ 8.63 µM) |
